Results of several laboratories.
ADRA1B: Alpha-1B adrenergic receptor (ADRA1B, Homo sapiens, UniProt P35368)
PPARA: Peroxisome proliferator-activated receptor alpha (PPARA, Homo sapiens, UniProt Q07869)
CASP1: Caspase-1 (CASP1, Homo sapiens, UniProt P29466)

The Ki of O=C1c2ccccc2CCN1CCCCN1CCN(c2ccccn2)CC1 is reported as 1.38 µM (ADRA1B; ligand displacement, radioligand).
Cc1c(C)n(Cc2ccc(-c3ccccc3C(=O)O)cc2)c2ccc(C(=O)N[C@@H](C)c3ccc([N+](=O)[O-])cc3)cc12 gave a Ki of 11.2 µM (PPARA; ligand displacement, TR-FRET).
CC[C@H](C)[C@H](NC(=O)[C@H](CCCNC(=N)N)NC(=O)[C@H](CCCNC(=N)N)NC(=O)[C@H](CC(C)C)NC(=O)CNC(=O)[C@H](CCC(N)=O)NC(=O)[C@H](C)NC(=O)[C@@H](NC(=O)[C@H](Cc1c[nH]c2ccccc12)NC(=O)[C@@H](NC(=O)[C@H](CCC(=O)O)NC(=O)[C@@H]1CCCN1C(=O)[C@H](CCCNC(=N)N)NC(C)=O)[C@@H](C)CC)[C@@H](C)CC)C(=O)NCC(=O)N[C@@H](CC(=O)O)C(=O)N[C@H](C(=O)N[C@@H](Cc1c[nH]c2ccccc12)C(=O)N[C@@H](CC(N)=O)C(=O)N[C@@H](C)C(=O)N[C@@H](Cc1ccc(O)cc1)C(=O)N[C@@H](Cc1ccc(O)cc1)C(=O)N[C@@H](C)C(=O)N[C@@H](CCCNC(=N)N)C(N)=O)[C@@H](C)O has a Ki of 0.008 µM (Bcl-2-related protein A1 (Homo sapiens, UniProt Q16548); ligand displacement, FP; pH 7.8).
For CC1(COc2ccc(CC3SC(=O)NC3=O)cc2)CCCCC1 (stereo not shown), the Ki was 141 µM (PPARA; ligand displacement, TR-FRET).
With CC(=O)N[C@@H](CC(C)C)C(=O)N[C@@H](CC(C)C)C(=O)N[C@@H](CCCN=C(N)N)C(=O)N[C@H](C(=O)N[C@@H](CCCCN)C(=O)N[C@@H](CCCN=C(N)N)C(N)=O)C(C)C the Ki was 1.6 µM (Neuroendocrine convertase 2 (Homo sapiens, UniProt P16519); enzyme activity, inhibitor).
With O=C1c2ccccc2CCN1CCCCN1CCN(c2cccc(Cl)c2Cl)CC1 the Ki was 0.649 µM (ADRA1B; ligand displacement, radioligand).
The Ki of O=S(=O)(Nc1ccc[nH]c1=S)c1cccs1 is reported as 77 µM (Insulin-degrading enzyme (IDE, Homo sapiens, UniProt P14735); enzyme activity, inhibitor, fluorescence).
With NCCCCC(c1ccccc1)(c1ccccc1)c1ccccc1 the Ki was 1.67 µM (Kinesin-like protein KIF11 (KIF11, Homo sapiens, UniProt P52732); ATPase activity, inhibitor).
With COc1ccccc1N1CCN(CCCCN2CCc3ccccc3C2=O)CC1 the Ki was 0.0766 µM (ADRA1B; ligand displacement, radioligand).
For O=c1cc(-c2ccc(O)c(O)c2)oc2cc(O)cc(O)c12, the Ki was 119 µM (CASP1; enzyme activity, inhibitor, fluorescence).
With CC(=O)N[C@@H](CCCNC(=N)N)C(=O)NCC(=O)NCC(=O)N1CCC[C@H]1B(O)O the Ki was 0.0016 µM (Prolyl endopeptidase (PREP, Homo sapiens, UniProt P48147); enzyme activity, inhibitor, fluorescence).
The Ki of O=c1c(O)c(-c2ccc(O)c(O)c2)oc2cc(O)cc(O)c12 is reported as over 300 µM (CASP1; enzyme activity, inhibitor, fluorescence).
CCCC[C@H](NC(=O)C1CN(C)C1)c1ncc(-c2cc3ccccc3nc2OC)[nH]1 gave a Ki of 0.273 µM (Histone deacetylase 3 (HDAC3, Homo sapiens, UniProt O15379); enzyme activity, inhibitor).
